This is an account of results in publication PMC3313473 (Free radical biology & medicine, 2011).

Molecules are shown by their SMILES.

The test system of series [1] is primary human skeletal muscle cells (proliferating, differentiating, differentiated). Briefly: MTS cell viability assay. The conditions noted are these: 48 h. It counts as cell-based.
The test system of another series is Bcl-2. Briefly: Western immunoblot of Bcl-2. It counts as cell-based, human. The following applies: 5 µM, 48 h.
Series [2] has as its system primary human skeletal myotubes. Briefly: Morphological imaging and cell counting of myotubes. The format is cell-based. The following applies: 5 µM.
The next series has as its system primary human myotubes. Briefly: Mitochondrial superoxide production, MitoSOX Red flow cytometry. The format is cell-based. The following applies: 5 µM, 48 h. Background: In flow cytometry, cells or beads pass a laser one at a time.
For the next series, the system named is isolated myofibers. The following applies: 50 µM simvastatin; ref Sirvent et al. 29; cited from earlier work.
The subject of a further series is mitochondrial PTP. The following applies: ref Velho et al. 37; cited from earlier work.
Series [3] relates to primary human skeletal myotubes. Briefly: TUNEL assessment of apoptotic myonuclei. The format is cell-based. The conditions noted are these: 5 µM, 48 h. The method, boiled down: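 Coverslip-grown myotubes exposed 48 h to test compound or 0.1% DMSO vehicle; fixed in 4% paraformaldehyde/PBS (pH 7.4) 20 min RT, permeabilized with 0.1% Triton X-100 in 0.1% sodium citrate 10 min at 4°C. TdT/fluorescein-dUTP labelling 60 min at 37°C, humidified, dark; DAPI counterstain. DNase I positive and label-only negative controls. Positive myonuclei counted over multiple sections as % of DAPI nuclei.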

The test system is the same in series [4]. Briefly: Intracellular ROS generation, DCF-DA staining. It counts as cell-based. The following applies: simvastatin treated myotubes.
The next series has as its system Bax. Briefly: Western immunoblot of Bax. The format is cell-based, human. The following applies: 5 µM, 48 h. For orientation: In western blotting, separated proteins are transferred to a membrane and probed.
Series [5] relates to citrate synthase activity in primary human myotubes. Briefly: Citrate synthase activity in myotubes. It counts as cell-based. The conditions noted are these: simvastatin-treated myotubes.

Take `CC(O)(CCO)CC(=O)O` (stereo not shown) [mevalonate]: the “Effect of mevalonate on simvastatin-induced decrease in cell viability” value in [1] (differentiating cells, 1 µM simvastatin + 50 µM mevalonate) is “prevented”; in [1] (proliferating cells, 5 µM simvastatin + 50 µM mevalonate), “prevented”.
Regarding `CCC(C)(C)C(=O)O[C@H]1C[C@@H](C)C=C2C=C[C@H](C)[C@H](CC[C@@H]3C[C@@H](O)CC(=O)O3)[C@H]21` [simvastatin], in the series with Bcl-2, the “Bcl-2 protein levels greater than DMSO control” value was found to be 100%. The “Changes in the morphology of myotubes” value in [2] (24 h) was “not visible”. Further, in [2] (48 h), the “Changes in the morphology of myotubes” value is “less dense and atrophied”; the “Fewer myotubes compared with DMSO-treated controls” value was found to be 22.3%; the Myotube cell number is 0.87 × 10^6 cells/ml. In the series with primary human myotubes, the “Increase in O2•− generation compared to DMSO control” value is “approximately 44%”. For the same molecule, the “MitoSOX Red mean fluorescence intensity” value in the series with primary human myotubes (representative histogram) came to 46.1 counts. In the series with isolated myofibers, the “Maximal ADP-stimulated respiration supported by complex I substrates (glutamate + malate)” value was “significantly impaired”. In addition, in series [1] (Homo sapiens, read-out: IC50 for viability, proliferating cells, 48 h, MTS), the IC50 (usually the point on the concentration scale where inhibition reaches its midpoint) worked out at 5 µM. For the same molecule, in the series with mitochondrial PTP, the “In vivo and in vitro calcium-dependent mitochondrial PTP opening” value is on record as “increased”. Also, in [3], the “TUNEL-positive nuclei compared with control” value is “More TUNEL-positive nuclei”. The “DCF-DA staining compared with control” value in series [4] is given as “increased staining”. The “Bax protein levels higher than control” value in the series with Bax came out at 53%. This molecule also yielded a Citrate synthase activity in series [5] of 9.89 ± 1.04 µmol/g/min.
